Measured values taken from ChEMBL document CHEMBL4387700, “A novel, potent, and orally bioavailable thiazole HCV NS5A inhibitor for the treatment of hepatitis C virus” (Eur J Med Chem, 2019).

Experiment: Cytotoxicity against human HuH7 cells assessed as reduction in cell viability by MTS assay
Format: cell-based, Huh-7
Method in brief: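 Viability of Huh-7 cells was read by MTS assay.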

SMILES	CC50 [µM]
O=C(N[C@H](C(=O)N1CCC[C@H]1c1ncc(-c2ccc(-c3ccc(-c4cnc([C@@H]5CCCN5C(=O)[C@H](NC(=O)c5ccccc5)c5ccccc5)s4)cc3)cc2)s1)c1ccccc1)c1ccccc1	> 50
COC(=O)N[C@@H](C(=O)N1CCC[C@H]1c1ncc(-c2ccc(-c3ccc(-c4cnc([C@@H]5CCCN5C(=O)[C@H](NC(=O)OC)c5ccccc5)s4)cc3)cc2)s1)c1ccccc1	> 50
CCC(=O)N[C@H](C(=O)N1CCC[C@H]1c1ncc(-c2ccc(-c3ccc(-c4cnc([C@@H]5CCCN5C(=O)[C@H](NC(=O)CC)c5ccccc5)s4)cc3)cc2)s1)c1ccccc1	> 50
O=C(N[C@@H](C(=O)N1CCC[C@H]1c1ncc(-c2ccc(-c3ccc(-c4cnc([C@@H]5CCCN5C(=O)[C@H](NC(=O)c5ccsc5)c5ccccc5)s4)cc3)cc2)s1)c1ccccc1)c1ccsc1	> 50
CCCCC(=O)N[C@H](C(=O)N1CCC[C@H]1c1ncc(-c2ccc(-c3ccc(-c4cnc([C@@H]5CCCN5C(=O)[C@H](NC(=O)CCCC)c5ccccc5)s4)cc3)cc2)s1)c1ccccc1	> 50
O=C(N[C@@H](C(=O)N1CCC[C@H]1c1ncc(-c2ccc(-c3ccc(-c4cnc([C@@H]5CCCN5C(=O)[C@H](NC(=O)c5cccs5)c5ccccc5)s4)cc3)cc2)s1)c1ccccc1)c1cccs1	> 50
CC(C)(C)C(=O)N[C@H](C(=O)N1CCC[C@H]1c1ncc(-c2ccc(-c3ccc(-c4cnc([C@@H]5CCCN5C(=O)[C@H](NC(=O)C(C)(C)C)c5ccccc5)s4)cc3)cc2)s1)c1ccccc1	> 50
CCCC[C@H](NC(=O)OC)C(=O)N1CCC[C@H]1c1ncc(-c2ccc(-c3ccc(-c4cnc([C@@H]5CCCN5C(=O)[C@H](CCCC)NC(=O)OC)s4)cc3)cc2)s1	> 50
O=C(CCn1cccc1)N[C@@H](C(=O)N1CCC[C@H]1c1ncc(-c2ccc(-c3ccc(-c4cnc([C@@H]5CCCN5C(=O)[C@H](NC(=O)CCn5cccc5)c5ccccc5)s4)cc3)cc2)s1)c1ccccc1	> 50
O=C(N[C@@H](C(=O)N1CCC[C@H]1c1ncc(-c2ccc(-c3ccc(-c4cnc([C@@H]5CCCN5C(=O)[C@H](NC(=O)N5CCCCC5)c5ccccc5)s4)cc3)cc2)s1)c1ccccc1)N1CCCCC1	> 50
O=C(CCN1CCCCC1)N[C@@H](C(=O)N1CCC[C@H]1c1ncc(-c2ccc(-c3ccc(-c4cnc([C@@H]5CCCN5C(=O)[C@H](NC(=O)CCN5CCCCC5)c5ccccc5)s4)cc3)cc2)s1)c1ccccc1	> 50
CC(=O)N[C@H](C(=O)N1CCC[C@H]1c1ncc(-c2ccc(-c3ccc(-c4cnc([C@@H]5CCCN5C(=O)[C@H](NC(C)=O)c5ccccc5)s4)cc3)cc2)s1)c1ccccc1	> 50
O=C(N[C@@H](C(=O)N1CCC[C@H]1c1ncc(-c2ccc(-c3ccc(-c4cnc([C@@H]5CCCN5C(=O)[C@H](NC(=O)N5CCCC5)c5ccccc5)s4)cc3)cc2)s1)c1ccccc1)N1CCCC1	> 50
O=C(N[C@H](C(=O)N1CCC[C@H]1c1ncc(-c2ccc(-c3ccc(-c4cnc([C@@H]5CCCN5C(=O)[C@H](NC(=O)N5CCOCC5)c5ccccc5)s4)cc3)cc2)s1)c1ccccc1)N1CCOCC1	> 50
C[C@@H](NC(=O)C1CC1)C(=O)N1CCC[C@H]1c1ncc(-c2ccc(-c3ccc(-c4cnc([C@@H]5CCCN5C(=O)[C@@H](C)NC(=O)C5CC5)s4)cc3)cc2)s1	> 50
CS(=O)(=O)N[C@H](C(=O)N1CCC[C@H]1c1ncc(-c2ccc(-c3ccc(-c4cnc([C@@H]5CCCN5C(=O)[C@H](NS(C)(=O)=O)c5ccccc5)s4)cc3)cc2)s1)c1ccccc1	> 50
CCCCCC(=O)N[C@H](C(=O)N1CCC[C@H]1c1ncc(-c2ccc(-c3ccc(-c4cnc([C@@H]5CCCN5C(=O)[C@H](NC(=O)CCCCC)c5ccccc5)s4)cc3)cc2)s1)c1ccccc1	> 50
CCCC[C@@H](NC(=O)C1CC1)C(=O)N1CCC[C@H]1c1ncc(-c2ccc(-c3ccc(-c4cnc([C@@H]5CCCN5C(=O)[C@@H](CCCC)NC(=O)C5CC5)s4)cc3)cc2)s1	> 50
COC(=O)N[C@H](C(=O)N1CCC[C@H]1c1ncc(-c2ccc(-c3ccc(-c4cnc([C@@H]5CCCN5C(=O)[C@H](NC(=O)OC)c5ccccc5)s4)cc3)cc2)s1)c1ccccc1	> 50
O=C(N[C@@H](C(=O)N1CCC[C@H]1c1ncc(-c2ccc(-c3ccc(-c4cnc([C@@H]5CCCN5C(=O)[C@H](NC(=O)c5ccoc5)c5ccccc5)s4)cc3)cc2)s1)c1ccccc1)c1ccoc1	> 50
CN(C)CCC(=O)N[C@H](C(=O)N1CCC[C@H]1c1ncc(-c2ccc(-c3ccc(-c4cnc([C@@H]5CCCN5C(=O)[C@H](NC(=O)CCN(C)C)c5ccccc5)s4)cc3)cc2)s1)c1ccccc1	> 50
O=C(N[C@@H](C(=O)N1CCC[C@H]1c1ncc(-c2ccc(-c3ccc(-c4cnc([C@@H]5CCCN5C(=O)[C@H](NC(=O)C5CCCC5)c5ccccc5)s4)cc3)cc2)s1)c1ccccc1)C1CCCC1	> 50
COC(=O)N[C@H](C(=O)N1CCC[C@H]1c1ncc(-c2ccc(-c3ccc(-c4cnc([C@@H]5CCCN5C(=O)[C@@H](NC(=O)OC)C(C)C)s4)cc3)cc2)s1)C(C)C	> 50
O=C(N[C@H](C(=O)N1CCC[C@H]1c1ncc(-c2ccc(-c3ccc(-c4cnc([C@@H]5CCCN5C(=O)[C@H](NC(=O)C5CCCC5)c5ccccc5)s4)cc3)cc2)s1)c1ccccc1)C1CCCC1	> 50

SMILES	CC50 [µM]
CC(C)(C)[C@@H](NC(=O)C1CC1)C(=O)N1CCC[C@H]1c1ncc(-c2ccc(-c3ccc(-c4cnc([C@@H]5CCCN5C(=O)[C@H](NC(=O)C5CC5)C(C)(C)C)s4)cc3)cc2)s1	> 50
CC[C@@H](NC(=O)C1CC1)C(=O)N1CCC[C@H]1c1ncc(-c2ccc(-c3ccc(-c4cnc([C@@H]5CCCN5C(=O)[C@@H](CC)NC(=O)C5CC5)s4)cc3)cc2)s1	> 50
O=C(N[C@H](C(=O)N1CCC[C@H]1c1ncc(-c2ccc(-c3ccc(-c4cnc([C@@H]5CCCN5C(=O)[C@H](NC(=O)C5CC5)c5ccccc5)s4)cc3)cc2)s1)c1ccccc1)C1CC1	> 50
O=C(N[C@@H](C(=O)N1CCC[C@H]1c1ncc(-c2ccc(-c3ccc(-c4cnc([C@@H]5CCCN5C(=O)[C@H](NC(=O)c5ccco5)c5ccccc5)s4)cc3)cc2)s1)c1ccccc1)c1ccco1	> 50
CC(C)C(=O)N[C@@H](C(=O)N1CCC[C@H]1c1ncc(-c2ccc(-c3ccc(-c4cnc([C@@H]5CCCN5C(=O)[C@H](NC(=O)C(C)C)c5ccccc5)s4)cc3)cc2)s1)c1ccccc1	> 50
O=C(N[C@@H](C(=O)N1CCC[C@H]1c1ncc(-c2ccc(-c3ccc(-c4cnc([C@@H]5CCCN5C(=O)[C@H](NC(=O)c5cccnc5)c5ccccc5)s4)cc3)cc2)s1)c1ccccc1)c1cccnc1	> 50
CC(C)C(=O)N[C@H](C(=O)N1CCC[C@H]1c1ncc(-c2ccc(-c3ccc(-c4cnc([C@@H]5CCCN5C(=O)[C@H](NC(=O)C(C)C)c5ccccc5)s4)cc3)cc2)s1)c1ccccc1	> 50
O=C(CCN1CCCC1)N[C@H](C(=O)N1CCC[C@H]1c1ncc(-c2ccc(-c3ccc(-c4cnc([C@@H]5CCCN5C(=O)[C@H](NC(=O)CCN5CCCC5)c5ccccc5)s4)cc3)cc2)s1)c1ccccc1	> 50
O=C(N[C@@H](C(=O)N1CCC[C@H]1c1ncc(-c2ccc(-c3ccc(-c4cnc([C@@H]5CCCN5C(=O)[C@H](NC(=O)C5CCCCC5)c5ccccc5)s4)cc3)cc2)s1)c1ccccc1)C1CCCCC1	> 50
COC(=O)N[C@H](C(=O)N1CCC[C@H]1c1ncc(-c2ccc(-c3ccc(-c4cnc([C@@H]5CCCN5C(=O)[C@@H](NC(=O)OC)c5ccccc5)s4)cc3)cc2)s1)c1ccccc1	> 50
O=C(N[C@H](C(=O)N1CCC[C@H]1c1ncc(-c2ccc(-c3ccc(-c4cnc([C@@H]5CCCN5C(=O)[C@H](NC(=O)c5ccco5)c5ccccc5)s4)cc3)cc2)s1)c1ccccc1)c1ccco1	> 50
CCN(CC)CCC(=O)N[C@@H](C(=O)N1CCC[C@H]1c1ncc(-c2ccc(-c3ccc(-c4cnc([C@@H]5CCCN5C(=O)[C@H](NC(=O)CCN(CC)CC)c5ccccc5)s4)cc3)cc2)s1)c1ccccc1	> 50
O=C(N[C@@H](C(=O)N1CCC[C@H]1c1ncc(-c2ccc(-c3ccc(-c4cnc([C@@H]5CCCN5C(=O)[C@H](NC(=O)N5CCOCC5)c5ccccc5)s4)cc3)cc2)s1)c1ccccc1)N1CCOCC1	> 50
CC(C)C[C@@H](NC(=O)C1CC1)C(=O)N1CCC[C@H]1c1ncc(-c2ccc(-c3ccc(-c4cnc([C@@H]5CCCN5C(=O)[C@@H](CC(C)C)NC(=O)C5CC5)s4)cc3)cc2)s1	> 50
O=C(N[C@H](C(=O)N1CCC[C@H]1c1ncc(-c2ccc(-c3ccc(-c4cnc([C@@H]5CCCN5C(=O)[C@H](NC(=O)N5CCCC5)c5ccccc5)s4)cc3)cc2)s1)c1ccccc1)N1CCCC1	> 50
CCC[C@@H](NC(=O)C1CC1)C(=O)N1CCC[C@H]1c1ncc(-c2ccc(-c3ccc(-c4cnc([C@@H]5CCCN5C(=O)[C@@H](CCC)NC(=O)C5CC5)s4)cc3)cc2)s1	> 50
O=C(Cc1ccccc1)N[C@H](C(=O)N1CCC[C@H]1c1ncc(-c2ccc(-c3ccc(-c4cnc([C@@H]5CCCN5C(=O)[C@H](NC(=O)Cc5ccccc5)c5ccccc5)s4)cc3)cc2)s1)c1ccccc1	> 50
O=C(N[C@H](C(=O)N1CCC[C@H]1c1ncc(-c2ccc(-c3ccc(-c4cnc([C@@H]5CCCN5C(=O)[C@H](NC(=O)c5ccoc5)c5ccccc5)s4)cc3)cc2)s1)c1ccccc1)c1ccoc1	> 50
CCN(CC)CCC(=O)N[C@H](C(=O)N1CCC[C@H]1c1ncc(-c2ccc(-c3ccc(-c4cnc([C@@H]5CCCN5C(=O)[C@H](NC(=O)CCN(CC)CC)c5ccccc5)s4)cc3)cc2)s1)c1ccccc1	> 50
COC(=O)N[C@@H](C)C(=O)N1CCC[C@H]1c1ncc(-c2ccc(-c3ccc(-c4cnc([C@@H]5CCCN5C(=O)[C@H](C)NC(=O)OC)s4)cc3)cc2)s1	> 50
O=C(N[C@@H](C(=O)N1CCC[C@H]1c1ncc(-c2ccc(-c3ccc(-c4cnc([C@@H]5CCCN5C(=O)[C@H](NC(=O)c5ccccn5)c5ccccc5)s4)cc3)cc2)s1)c1ccccc1)c1ccccn1	> 50
CCC[C@H](NC(=O)OC)C(=O)N1CCC[C@H]1c1ncc(-c2ccc(-c3ccc(-c4cnc([C@@H]5CCCN5C(=O)[C@H](CCC)NC(=O)OC)s4)cc3)cc2)s1	> 50
CC(=O)N[C@@H](C(=O)N1CCC[C@H]1c1ncc(-c2ccc(-c3ccc(-c4cnc([C@@H]5CCCN5C(=O)[C@H](NC(C)=O)c5ccccc5)s4)cc3)cc2)s1)c1ccccc1	> 50
CN(C)CCC(=O)N[C@@H](C(=O)N1CCC[C@H]1c1ncc(-c2ccc(-c3ccc(-c4cnc([C@@H]5CCCN5C(=O)[C@H](NC(=O)CCN(C)C)c5ccccc5)s4)cc3)cc2)s1)c1ccccc1	> 50
